# EphB4 ephrin blk: EphB4-ephrin-B2 interaction antagonism | EphB4 LBD / TNYL-RAW-Alexa532 peptide, fluorescence polarization | inhibition, % at 7 µM | 97,000 tested, 0.15% active | AID 720;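 active = inhibition above the screen-wide mean inhibition plus 3 SD, cut at about 15% in these data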;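 note: 0% = DMSO wells and 100% = excess unlabeled TNYL-RAW peptide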
# HIV Rev-RRE inh: inhibitors of HIV-1 Rev-RRE RNA interaction; P05866; Rev peptide-RRE RNA binding, FRET; inhibition, % at 8 µM; 97,000 tested, 0.79% active; AID 704;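 active = inhibition above the screen-wide mean plus 3 SD, cut at about 35% in these data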;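 note: 0% = median DMSO wells and 100% = median Neomycin B control wells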
# Target sequence (P05866 whole entry, looked up): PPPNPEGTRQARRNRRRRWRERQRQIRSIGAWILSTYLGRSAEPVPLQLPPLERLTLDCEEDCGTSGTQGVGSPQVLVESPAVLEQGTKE
#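 System: Cy5-labelled duplex RRE RNA binding fluorescein-labelled HIV Rev peptide; Signal: fluorescein-to-Cy5 FRET, 480 nm excitation; Also added: labelled Rev peptide; Compound: one concentration, 8 µM nominal; Buffer or medium: HEPES pH 7.5 salt buffer with EDTA; Read-out: % inhibition of FRET ratio versus controls; Schedule: 5 min preincubation and 15 min binding, 25 °C.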
# PTPN22 inh 2: inhibitors of human LYP (PTPN22) phosphatase | Q9Y2R2 | recombinant LYP catalytic domain, DiFMUP fluorescence | inhibition, % at 2 µM | 96,000 tested, 0.21% active | AID 640;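 active = inhibition at 2 µM at or above a set limit, the screen mean plus 3 SD, cut at about 24% in these data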;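 note: 0% = DMSO with enzyme and 100% = enzyme fully blocked by orthovanadate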
# Plk1 PBD FP: inhibitors of human Plk1 polo box domain binding; 97,000 tested, 0.13% active; P53350; Plk1 PBD phosphopeptide binding, fluorescence polarization; inhibition, %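 (tested at about 20 µM)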; in the data active = inhibition above about 34%, passing the limit was not always enough
# LYP act: increases human PTPN22 phosphatase activity; activation, % at 2 µM; recombinant LYP, DiFMUP fluorescence; 0 = plate median, 100 = signal doubled; Q9Y2R2; 96,000 tested, 0.11% active;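 active = activation at 2 µM above a set limit, the mean plus 5 SD, cut at about 37% in these data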
# PLK1 inh: blocks human PLK1 kinase activity. inhibition, % at 10 µM. P53350. 97,000 tested, 0.53% active. recombinant PLK1 kinase, TR-FRET peptide phosphorylation;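 active = inhibition of 50% or more in the single-concentration screen; inactive = inhibition below 50%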;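 note: 0% = DMSO max control and 100% = H-89 dihydrochloride min control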
# PBD redox DR: counter-screen for Plk1 PBD inhibitors: redox cycling H2O2 generation. shares compounds with Plk1 PBD FP. 120 tested, under 10 active. DTT. EC50, µM
# LYP act confirm: confirmation of human LYP phosphatase activators. shares compounds with LYP act. Recombinant LYP, DIFMUP fluorescence, activation; zero set by plate's median compound well. activation, % at 2 µM. 100 tested, under 10 active. AID 1031
# The depositor's hits bear a star; x = not tested or not shown. The list is not random: actives were taken first. Their share in the collection is about 2%. Unless noted, the rule behind the calls is not given here.
SMILES,EphB4 ephrin blk,HIV Rev-RRE inh,PTPN22 inh 2,Plk1 PBD FP,LYP act,PLK1 inh,LYP act confirm,others
O=C(Oc1ccc(N(Cc2cccs2)C2=NS(=O)(=O)c3ccccc32)cc1)c1ccccc1,3,3,4,-9,-2,-13,x,
O=C(NC(=S)NCc1ccccc1)C1CCCCC1,5,-10,-35,-18,39*,-3,4,
O=C(CCNS(=O)(=O)c1cccs1)Nc1ccccc1F,-2,6,-38,6,42*,-9,-4,
COC(=O)c1ccc2c(c1O)C(=O)c1ccccc1C2=O,-1,0,-48,-6,46*,-1,3,
S=c1[nH]ncn1-c1ccccn1,-8,1,-49,-22,46*,-9,-4,
C=CCn1c(SCC(=O)Nc2c(C)nn(Cc3ccccc3)c2C)nnc1C(O)c1ccccc1 (stereo not given),-5,-4,-49,-16,43*,-10,-1,
OCCCCCN=c1cc(-c2ccccc2)oc2ccc(Cl)cc12,2,2,-38,2,40*,-6,-4,
O=C(Nc1cccc(Cl)c1N1CCCC1)c1cc2ccccc2o1,-2,23,18,-1,-15,-13,x,
c1ccc(-c2nnc(SCCC3OCCCO3)o2)cc1,1,-1,-42,16,47*,-17,-2,
C=C(Cl)COC(=O)[C@H]1C2C=CC(C2)C1C(=O)O (stereo not given in full),2,4,10,9,-6,2,x,
c1ccc(-c2csc3nnc(SCc4ccc5c(c4)OCCO5)n23)cc1,2,3,4,-5,-4,-12,x,
COC(=O)[C@H](Cc1ccccc1)NC(=O)NCc1ccc(S(N)(=O)=O)cc1,-8,15,-48,-2,44*,-4,6,
Cn1c(SCc2ccccc2)nnc1-c1c[nH]c2ccccc12,4,0,9,-10,-10,-18,x,
Cc1cccc(-n2ccnc2SCC(=O)Nc2nnc(C)s2)c1,2,7,-8,-8,7,9,x,
CCN1c2ccccc2NC2N=C(OC)C(c3ccccc3)C21 (stereo not given),1,-3,12,10,-14,-3,x,
O=C(Nc1cccnc1)c1cc(F)cc(F)c1,6,0,-3,0,7,-7,x,
COC(=O)c1cc2ccccn2c2c(C(=O)OC)c(C(=O)OC)cc1-2,-4,-5,12,-11,-12,-3,x,
CCSc1c(C(=O)NC)ccc2c1C(=O)c1ccccc1C2=O,-1,1,8,15,-6,-14,x,
Cc1nc(C)c(C(=O)OCC(=O)N2CCN(c3ccccc3)CC2)s1,-11,-1,-37,8,40*,-11,4,
CS(=O)(=O)c1cnc(-c2ccccc2)nc1Oc1ccc(F)cc1,0,-4,-36,-19,42*,-15,-9,
O=C(CCn1c(=O)[nH]c2ccsc2c1=O)N1CCN(Cc2ccc3c(c2)OCO3)CC1,-6,-1,-40,6,45*,-12,-2,
COc1ccc(NC(=O)CN2CCC(C(N)=O)(N3CCCCC3)CC2)cc1,2,6,6,-9,-9,-2,x,
O=C(Cc1c[nH]c2ccccc12)N1CCc2ccccc21,6,9,2,2,-2,-8,x,
O=C(O)CCn1[nH]c(=O)c2ccccc2c1=O,9,7,-36,2,37*,-10,8,
COC(=O)C1C2C=CC3(CN(Cc4ccco4)C(=O)C13)O2 (stereo not given),8,10,1,-3,-2,-8,x,
SMILES,EphB4 ephrin blk,HIV Rev-RRE inh,PTPN22 inh 2,Plk1 PBD FP,LYP act,PLK1 inh,LYP act confirm,others
Cc1ccc2[nH]c(=O)c(C3C(C#N)=C(N)Oc4c3ccc3cccnc43)cc2c1 (stereo not given),7,6,8,-1,-7,18,x,
c1ccc(-c2oc3ncnc(NCCN4CCOCC4)c3c2-c2ccccc2)cc1,1,6,3,4,-3,-8,x,
COc1ccccc1N1CCN(C(=O)CCn2c(=O)[nH]c3ccsc3c2=O)CC1,0,5,-1,-22,-1,-2,x,
C1CSC2(N1)C1CC3CC(C1)CC2C3 (stereo not given),-7,8,-4,12,4,-8,x,
CCc1ccccc1NC(=O)CC(O)(C(=O)OC)C(F)(F)F (stereo not given),-6,1,-37,-10,37*,8,-4,
O=C(NNC1=C(C(=O)C(F)(F)F)CCC1)c1ccc(Cl)cc1,0,-2,-40,-4,45*,-18,0,
CCOc1ccc(CN2CCNC(=O)C2CC(=O)OC)cc1 (stereo not given),-7,1,-38,19,37*,-8,-5,
COc1cnc(N(C)C)nc1Sc1ccc(Cl)cc1,-5,4,-3,-6,1,-10,x,
COC(=O)C1=C(CSc2nncn2C)NC(=O)NC1c1ccc(F)cc1 (stereo not given),0,6,-46,8,50*,-6,6,
COc1cc2nc(SCC(N)=O)n(CCC3=CCCCC3)c(=O)c2cc1OC,-7,-8,-42,-10,41*,-12,-3,
Cn1nc(-c2ccc(Cl)cc2)nc2c(=O)n(C)c(=O)nc1-2,0,26,45*,65*,-44,2,x,PBD redox DR=>50
O=C(c1ccccn1)N(Cc1cc2ccccc2[nH]c1=O)C1CCCCC1,-5,-1,-40,9,41*,-10,-3,
S=c1[nH]ncn1/N=C/c1ccccc1,-5,-2,-12,1,11,-6,x,
CCC(C)OC(=O)C1C(c2ccccc2)C(C(=O)O)C1c1ccccc1 (stereo not given),0,-4,-38,-3,40*,-3,-10,
Fc1cccc(CN2CCN3CCCC3C2C2CCCCC2)c1 (stereo not given),-7,-3,-7,9,11,-11,x,
CCCCC(=O)NCCNC(=O)c1cc(OCC(F)(F)F)ccc1OCC(F)(F)F,-2,5,-41,4,38*,1,-1,
COc1ccc(NC(=O)CSc2nc(C)c3c(c2C#N)CCCC3)cc1,-2,1,-44,-17,47*,-11,3,
COC(=O)c1sccc1NC(=O)c1ccc(C)s1,-5,1,-50,-12,43*,-1,2,
N#Cc1nc(-c2ccc(OCc3ccccc3)cc2)oc1NCCN1CCOCC1,-5,-1,-2,12,2,-3,x,

# Assay outcomes: PubChem, several laboratories
